Compound activity: PubChem, several laboratories
A selection: hits, their analogues and other compounds. The true share with any hit is near 2.6%.
SENP1 FRET inh: SENP1 (human) catalytic domain inhibition; Q9P0U3; recombinant SENP1 catalytic domain, CyPet-SUMO1-YPet FRET cleavage; inhibition, % at 10 µM; hit rate 0.21% among 360,000; AID 624204;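 active = inhibition at least 30% at 10 µM, raw YFP signal under a set limit, fluorescence ratio 0.5 to 1.5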;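 also: 0% = enzyme with DMSO and 100% = no enzyme wells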
Target sequence (Q9P0U3 419-644 limits assumed): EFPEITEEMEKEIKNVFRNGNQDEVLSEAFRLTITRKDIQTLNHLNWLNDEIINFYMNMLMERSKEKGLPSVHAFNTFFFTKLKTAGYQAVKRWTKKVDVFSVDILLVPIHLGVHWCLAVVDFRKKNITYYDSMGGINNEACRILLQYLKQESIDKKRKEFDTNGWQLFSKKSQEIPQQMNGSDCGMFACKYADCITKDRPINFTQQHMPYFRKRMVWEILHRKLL
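Test system: recombinant human SENP1 catalytic domain, His6-tagged / Medium: pH 8 Tris buffer with EDTA, NaCl, BME, BSA, NP40, catalase / Also added: SUMO1 FRET substrate flanked by Cypet and Ypet, 25 nM / Times: 50 min reaction at room temperature / Signal: FRET, CFP and YFP emission / Control set: no-enzyme low control and enzyme-plus-DMSO high control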
SENP8 block-1: SENP8 protease inhibition; purified SENP8, Z-RLRGG-aminoluciferin cleavage, luminescence; inhibition, % at 10 µM; hit rate 1.2% among 330,000; AID 2540; in the data active = inhibition above about 50%
Platelet DG rel: modulates dense granule release in human platelets; human platelet-rich plasma, SFLLRN dense granule ATP release, luminescence; inhibition, %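 (compounds screened at 7.5 µM in platelet-rich plasma)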; hit rate 0.22% among 300,000; AID 1663;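 active = mean replicate score, as percent of positive control, at or above 50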
SENP8 block-2: blocks human SENP8 cleavage of Nedd8 substrate; AID 602440; recombinant SENP8, Nedd8 substrate fluorescence; inhibition, % at 20 µM; hit rate 0.64% among 360,000; in the data active = inhibition mostly above about 40%, no sharp cut-off; inactive = mostly below about 27%
SENP7 inh: SENP7 protease inhibition. inhibition, % at 5 µM. recombinant SENP7, Z-RLRGG-aminoluciferin luminescence, 40 min. hit rate 1.5% among 330,000;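 active = inhibition above about 50% at the single test dose, limit read from the data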;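 also: plate controls were DMSO with enzyme for no effect and no enzyme buffer wells for full effect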
Target sequence (Q9BQF6 706-1050 limits assumed): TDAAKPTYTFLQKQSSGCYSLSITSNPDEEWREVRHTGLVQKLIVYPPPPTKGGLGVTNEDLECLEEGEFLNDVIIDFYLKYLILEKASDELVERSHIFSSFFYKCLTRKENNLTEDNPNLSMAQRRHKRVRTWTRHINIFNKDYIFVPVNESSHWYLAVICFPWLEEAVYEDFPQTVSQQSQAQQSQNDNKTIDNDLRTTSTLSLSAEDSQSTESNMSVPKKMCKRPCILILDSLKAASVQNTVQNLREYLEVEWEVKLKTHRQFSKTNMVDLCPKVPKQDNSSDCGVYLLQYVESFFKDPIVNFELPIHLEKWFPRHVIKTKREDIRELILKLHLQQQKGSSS
SENP6 block: inhibitors of human SENP6 protease | Q9GZR1 | Recombinant SENP6 catalytic domain, aminoluciferin luminescence | inhibition, % at 10 µM | hit rate 1.8% among 330,000 | AID 2599;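 active = inhibition above about 50% at the single tested dose, limit read from the data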;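 also: plate controls were DMSO wells with enzyme for no effect and DMSO wells lacking enzyme for full effect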
SENP8 conf: human SENP8 inhibition, confirmed; AID 488912; inhibition, % at 12.5 µM; hit rate 40% among 6,200; shares compounds with SENP7 inh; Recombinant SENP8, Z-RLRGG-aminoluciferin luminescence, 60 min;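 active = mean inhibition across replicates above about 50%, limit read from the data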
SENP6 conf: human SENP6 inhibition, confirmed; shares compounds with SENP7 inh; recombinant SENP6, Z-RLRGG-aminoluciferin luminescence; inhibition, % at 12.5 µM; hit rate 58% among 6,200
SENP7 confirm: human SENP7 inhibition, confirmed; shares compounds with SENP7 inh; recombinant SENP7, Z-RLRGG-aminoluciferin luminescence, 40 min; inhibition, % at 12.5 µM; hit rate 69% among 6,200
Casp3 select: selectivity test for SENP inhibitors: human caspase-3 inhibition | inhibition, % at 12.5 µM | shares compounds with SENP7 inh | AID 488918 | hit rate 60% among 6,200 | purified caspase-3, Z-DEVD-aminoluciferin luminescence, 60 min;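 active = mean inhibition above about 50%, limit read from the data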;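 also: plate controls were enzyme with DMSO for no effect and wells without caspase-3 for full effect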
Target sequence (P42574 28-227 limits assumed): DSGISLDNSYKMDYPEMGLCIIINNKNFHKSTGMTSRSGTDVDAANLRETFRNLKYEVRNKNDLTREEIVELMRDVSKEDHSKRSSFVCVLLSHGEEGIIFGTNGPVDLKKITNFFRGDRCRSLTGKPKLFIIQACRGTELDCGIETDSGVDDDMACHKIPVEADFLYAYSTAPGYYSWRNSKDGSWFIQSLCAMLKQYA
Luc interf: luminescence interference (SENP counter-screen) | shares compounds with SENP7 inh | Pre-incubated SENP8/Z-RLRGG-aminoluciferin, luciferase luminescence interference | inhibition, % at 12.5 µM | hit rate 39% among 6,200 | AID 488919;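 active = mean inhibition above about 50% when retested at one dose, limit read from the data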;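 also: plate controls were DMSO wells with completed reaction for no effect and substrate without enzyme for full effect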
Active calls of the source: *; i = inactive; . = no result given.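 The calls were made as follows, unless noted: active = mean inhibition above about 50% in the one-dose retest (limit read from the data); inactive = the rest.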

SMILES | SENP1 FRET inh | SENP8 block-1 | Platelet DG rel | SENP8 block-2 | SENP7 inh | SENP6 block | SENP8 conf | SENP6 conf | SENP7 confirm | Casp3 select | Luc interf
COc1cc(/C=C/[N+](=O)[O-])ccc1OCc1cccc(C(=O)O)c1 | . | 25.1 | -0.1 | . | 23.7 | 51.5* | 57.1* | 31.7 | 48.7 | 16.0 | 64.5*
O=C(O)c1ccc(SCc2ccccc2)nc1 | 1.7 | 55.8* | -1.2 | 9.0 | -1.0 | 76.2* | 7.1 | 72.2* | 91.7* | 90.8* | 79.6*
CCC(=O)N1Cc2cc(C(=O)Nc3nccs3)nc(-c3cccc(-c4ccccc4OC)c3)c2[C@H]1CCO | 1.9 | . | . | 4.5 | . | . | . | . | . | . | .
N#Cc1c(N2CCCC2)nc(N)c2c(N)nc(N3CCCC3)cc12 | -27.7 | 96.6* | -3.8 | -414.3 | 97.1* | 96.6* | 97.8* | 98.0* | 97.0* | 96.6* | 11.2
O=C(Nc1ccc(S(=O)(=O)N2CCCCCC2)cc1)c1[nH]ncc1[N+](=O)[O-] | 0.9 | 74.7* | -3.5 | 9.8 | 40.8 | 75.3* | -7.0 | 71.8* | 89.6* | 65.1* | 78.5*
CCOc1ccc2nc(NC(=O)c3cccnc3)sc2c1 | -1.2 | 70.7* | 22.1 | -133.1 | 86.3* | 84.2* | 12.4 | 20.4 | 41.0 | 40.1 | 6.4
O=c1[nH]c(Nc2ccccc2)cc2ccccc12 | 11.7 | 95.9* | 2.5 | -413.5 | 94.2* | 89.4* | 55.2* | 80.3* | 59.0* | 25.4 | 17.9
N#Cc1c(/N=C/c2ccco2)sc2c1CCCCC2 | -1.1 | 93.8* | 8.1 | 20.1 | 96.4* | 91.8* | 3.7 | 97.7* | 68.9* | 74.6* | 21.7
O=C(CC(=O)Nc1ccccc1[N+](=O)[O-])Nc1ccccc1[N+](=O)[O-] | 2.6 | -3.4 | 15.5 | 17.7 | 9.4 | -3.4 | . | . | . | . | .
Cc1[nH]n(-c2ccccc2)c(=O)c1N=Nc1ccccc1 | 4.1 | -12.0 | -7.6 | 25.5 | -7.1 | -2.1 | . | . | . | . | .
CCOC1=C2CN(S(=O)(=O)c3ccc(C)cc3)C(c3cccc(Cl)c3)CC2NC(c2ccccc2)C1 (stereo unspecified) | 2.1 | . | . | -2.3 | . | . | . | . | . | . | .
O=C(OCc1nnc(-c2ccccc2)o1)c1ccc([N+](=O)[O-])s1 | 2.1 | 70.5* | . | 31.4 | 31.3 | 68.2* | 72.2* | 83.0* | 40.5 | 9.6 | -2.0
CN(C)S(=O)(=O)Oc1cccc(C(=O)Nc2cccc(Cl)c2)c1 | 1.0 | 76.1* | -1.0 | 9.7 | 88.5* | 50.6* | 85.1* | 85.2* | 96.7* | 69.0* | 74.8*
COc1ccc(-n2nc3cc(N)c(Br)cc3n2)cc1 | -22.1 | 74.3* | 0.6 | -357.9 | 67.4* | 84.5* | 25.5 | 67.4* | 88.9* | 36.0 | 8.4
NC(N)=NS(=O)(=O)c1ccc(NC(=S)NC(=O)c2ccc3c(c2)OCO3)cc1 | -2.4 | -4.5 | -5.2 | -1.5 | -1.8 | 13.2 | . | . | . | . | .
Cc1cccc(/C(N)=N/OC(=O)Cc2ccccc2)c1 | 0.5 | -12.3 | 1.1 | 2.2 | -13.2 | 7.9 | . | . | . | . | .
NC(=S)Nc1cccc2cc3ccccc3cc12 | -33.4 | 48.6 | -5.0 | -263.7 | 19.2 | 60.5* | 50.9* | 59.7* | 74.0* | 27.8 | 61.1*
Cc1ccnc(NC(=O)c2ccc(C(=O)c3ccccc3)cc2)c1 | 2.5 | 73.0* | 20.1 | -0.6 | 69.5* | 79.8* | 71.8* | 68.9* | 93.0* | 85.3* | 78.0*
Cc1ccccc1-c1nnc(-c2cccc3ccccc23)o1 | 1.0 | . | . | i | . | . | . | . | . | . | .
O=C(Nc1ccc2c(c1)OCCO2)c1coc2ccccc2c1=O | -50.3 | 86.3* | 26.8 | -225.5 | 98.5* | 98.0* | 86.2* | 85.0* | 92.4* | 70.7* | 14.5
Cc1cc(C(=O)COc2cccc3cccnc23)c(C)n1C | -24.6 | 12.8 | -2.0 | -127.1 | 29.0 | 79.0* | 8.4 | 6.6 | 7.0 | 10.0 | 9.3
Cc1ccccc1/C(N)=N/OC(=O)c1ccc(F)cc1 | 3.7 | 60.7* | 6.6 | 10.1 | 80.8* | 73.9* | 69.8* | 71.6* | 93.2* | 89.5* | 75.4*
COc1ccccc1-c1cc(C(=O)N2CCCC2)no1 | 0.9 | 1.0 | 2.3 | 1.1 | 14.5 | 26.4 | . | . | . | . | .
CCC(C(=O)N1CCOCC1)n1c2ccccc2c2nc(=O)cc(C)n21 (stereo unspecified) | 0.6 | -6.4 | 1.1 | -19.8 | -7.1 | 16.5 | . | . | . | . | .
Cn1cccc1C(=O)Nc1ccc(N2CCOCC2)cc1 | 0.6 | 37.0 | . | 16.0 | 62.0* | 24.4 | 58.8* | 53.6* | 82.3* | 84.7* | 32.9
SMILES | SENP1 FRET inh | SENP8 block-1 | Platelet DG rel | SENP8 block-2 | SENP7 inh | SENP6 block | SENP8 conf | SENP6 conf | SENP7 confirm | Casp3 select | Luc interf
CCOC(=O)c1cc2c(=O)c3cc(C)ccc3oc2nc1C | 0.9 | 70.6* | 3.9 | -19.6 | 91.7* | 44.9 | 25.0 | 30.8 | 32.2 | 60.2* | 9.6
Cc1ccc(NCc2nc3ccccc3n2C)c(C)c1 | 1.1 | 71.4* | 14.3 | 12.3 | 79.5* | 75.9* | 83.4* | 82.7* | 95.1* | 88.0* | 84.7*
Cc1ccc(C)c(NC(=O)c2ccc3ccccc3n2)c1 | 1.8 | 90.8* | 19.9 | 23.8 | 97.0* | 96.8* | 81.8* | 16.5 | 34.7 | 66.9* | 16.5
CCOC(=O)[C@]12CCC=C1N(Cc1ccccc1)C(=O)[C@H](CC(=O)N1CCN(C(=O)c3ccco3)CC1)C2 | 1.6 | . | . | 17.5 | . | . | . | . | . | . | .
Cc1c(Cl)cnc(NC(=O)COC(=O)c2cccs2)c1Cl | -1.1 | -7.3 | . | -4.1 | -6.5 | -14.8 | . | . | . | . | .
Cc1ccc(C(=O)Nc2cccc([N+](=O)[O-])c2)cc1S(=O)(=O)Nc1cccc(C(=O)O)c1 | -0.6 | 16.1 | 1.7 | 3.8 | 9.2 | 9.1 | . | . | . | . | .
CC(C)(C)c1cc(C(=O)NCc2cc(F)cc3c2OCOC3)n(Cc2ccccc2)n1 | 1.2 | -5.2 | 4.7 | 12.9 | -4.4 | -1.2 | . | . | . | . | .
N/C(=N\OC(=O)c1cccc(F)c1)c1ccccn1 | 5.9 | 80.7* | 6.5 | 7.8 | 91.3* | 89.6* | 90.8* | 92.6* | 101.0* | 97.2* | 89.8*
C(=N\Nc1ccc2ccccc2n1)/c1ccc2c(c1)OCCO2 | -4.9 | 84.3* | 44.8 | -392.9 | -3.6 | 78.4* | 97.9* | 100.5* | 103.9* | 97.5* | 84.6*
O=C(NCCN1CCOCC1)C1CCC(CNS(=O)(=O)c2ccc(Cl)cc2)CC1 (stereo unspecified) | 2.6 | -51.8 | -1.5 | 7.0 | 59.6* | 10.3 | 0.7 | -2.3 | -2.9 | -2.9 | -2.1
Cc1c(Cl)cnc(NC(=O)COC(=O)c2ccc([N+](=O)[O-])s2)c1Cl | -1.5 | 46.6 | 4.3 | 19.7 | 16.2 | 71.4* | -14.5 | 75.7* | 7.1 | -3.4 | -6.9
COc1ccc2[nH]c3c(c2c1)CCN1C(=O)C(CC(=O)NCCCN(C)C)C[C@H](C(=O)N2CCCCC2)[C@@]31C (stereo partly specified) | 3.5 | . | . | 11.6 | -1.1 | . | . | . | . | . | .
CN1CCN(C(=O)/C=C/c2ccc(Cl)c(Cl)c2)CC1 | -0.5 | -5.5 | -3.0 | 4.6 | 3.6 | -7.0 | . | . | . | . | .
